Test results taken from ChEMBL document CHEMBL4732226, “Discovery of a potent G-protein-coupled receptor 119 agonist for the treatment of type 2 diabetes” (Bioorg Med Chem, 2021).

Legend:
[1] = Toxicity in female po dosed Wistar rat after 28 days; format: organism-based; settings: in vivo, time 28 day
How it was run: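 Repeated-dose oral gavage study in Wistar rats, 10 per sex per group, at 100, 200 and 400 mg/kg once daily for 28 days. Clinical signs, mortality, neurobehaviour, food intake, body weight and ophthalmic examination were monitored, followed by blood biochemistry, organ weights and histopathology on day 29.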

[2] = Toxicity in male Wistar rat assessed as ratio of epididymides to body weight at 400 mg/kg, po after 28 days (reference value: 0.361 +/- 0.028); format: organism-based; settings: in vivo, 672 h, time 28 day
[3] = Toxicity in female Wistar rat assessed as ratio of ovaries to body weight at 100 mg/kg, po after 28 days (reference value: 0.091 +/- 0.009); format: organism-based; settings: in vivo, 672 h, time 28 day
[4] = Toxicity in female Wistar rat assessed as urea level at 400 mg/kg, po after 28 days (reference value: 48.09 +/- 5.3 mg/dl); format: organism-based; settings: in vivo, 672 h, time 28 day
[5] = Toxicity in male Wistar rat assessed as albumin level at 200 mg/kg, po after 28 days (reference value: 3.56 +/- 0.08 g.dl); format: organism-based; settings: in vivo, 672 h, time 28 day
[6] = Toxicity in male Wistar rat assessed as AST level at 200 mg/kg, po after 28 days (reference value: 119.4 +/- 9.3 U/L); format: organism-based; settings: in vivo, 672 h, time 28 day
[7] = Toxicity in female Wistar rat assessed as creatinine level at 400 mg/kg, po after 28 days (reference value: 0.6 +/- 0.04 mg/dl); format: organism-based; settings: in vivo, 672 h, time 28 day
[8] = Toxicity in female Wistar rat assessed as glucose level at 200 mg/kg, po after 28 days (reference value: 78.4 +/- 8.36 mg/dl); format: organism-based; settings: in vivo, 672 h, time 28 day
[9] = Toxicity in female Wistar rat assessed as creatinine level at 200 mg/kg, po after 28 days (reference value: 0.6 +/- 0.04 mg/dl); format: organism-based; settings: in vivo, 672 h, time 28 day
[10] = Toxicity in female Wistar rat assessed as AST level at 400 mg/kg, po after 28 days (reference value: 128.84 +/- 21.42 U/L); format: organism-based; settings: in vivo, 672 h, time 28 day
[11] = Toxicity in male Wistar rat assessed as ALT level at 100 mg/kg, po after 28 days (reference value: 30.47 +/- 2.63 U/L); format: organism-based; settings: in vivo, 672 h, time 28 day
[12] = Toxicity in female Wistar rat assessed as ratio of thymus to body weight at 400 mg/kg, po after 28 days (reference value: 0.260 +/- 0.025); format: organism-based; settings: in vivo, 672 h, time 28 day
[13] = Toxicity in female Wistar rat assessed as ratio of liver to body weight at 200 mg/kg, po after 28 days (reference value: 3.219 +/- 0.221); format: organism-based; settings: in vivo, 672 h, time 28 day
[14] = Half life in Sprague-Dawley rat at 25 mg/kg, po up to 24 hrs; format: ADME, organism-based; settings: in vivo
How it was run: (§1)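 Male SD rats fasted overnight, water ad libitum, fed 4 h after dosing. Single oral gavage of 25 mg/kg as a homogeneous suspension in 0.5% Tween 80 in 0.5% Na-CMC. Blood drawn into Na-heparin tubes at 0.25, 0.5, 1, 2, 4, 6, 8 and 24 h; plasma stored at -70°C. Parameters by non-compartmental analysis, with C0 taken as zero and BLQ samples set to zero.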

[15] = Toxicity in male Wistar rat assessed as ratio of testes to body weight at 200 mg/kg, po after 28 days (reference value: 1.248 +/- 0.073); format: organism-based; settings: in vivo, 672 h, time 28 day
[16] = Tmax in Beagle dog at 10 mg/kg, po up to 24 hrs; format: ADME, organism-based, Canis lupus familiaris; settings: in vivo
How it was run: (§2)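 Single oral dose at 10 mg/kg given to male Wistar rats and to Beagle dogs; bioavailability also determined in both species.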

[17] = Toxicity in female Wistar rat assessed as mortality up to 400 mg/kg, po after 28 days; format: organism-based; settings: in vivo, 672 h, time 28 day
How it was run: (§3)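 Repeated-dose oral toxicity by gavage in Wistar rats, 10 males and 10 females per group, given 100, 200 or 400 mg/kg once daily for 28 days. Endpoints were clinical signs, mortality, neurobehaviour, food intake, ophthalmic examination and body weight. Animals were sacrificed on day 29 for blood biochemistry, organ-to-body weight ratios and histopathology.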

[18] = AUC(0 to infinity) in Sprague-Dawley rat at 25 mg/kg, po up to 24 hrs; format: ADME, organism-based; parameters: route oral, dose 25 mg/kg, time <=24; settings: in vivo; how it was run: as §1
[19] = Toxicity in female Wistar rat assessed as ratio of uterus to body weight at 400 mg/kg, po after 28 days (reference value: 0.335 +/- 0.108); format: organism-based; settings: in vivo, 672 h, time 28 day
[20] = Toxicity in female Wistar rat assessed as ratio of kidney to body weight at 200 mg/kg, po after 28 days (reference value: 0.801 +/- 0.071); format: organism-based; settings: in vivo, 672 h, time 28 day
[21] = tested on: Mus musculus; experiment: Antidiabetic activity in db/db mouse assessed as reduction in blood glucose level at 50 mg/kg, po pretreated for 30 mins followed by glucose-stimulation and measured up to 120 mins by OGTT method relative to control; format: functional; parameters: scale not given: the % may be the effect or the level left; settings: 0.5 h
How it was run: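 db/db mice aged 5–7 weeks were fasted and grouped by fasting serum glucose. Single oral dose of 50 mg/kg; 30 min later basal bleed and oral glucose 2 g/kg. Serum glucose taken at 30, 60 and 120 min. AUC glucose excursion computed against a no-glucose water group and expressed as % reduction vs vehicle; mean ± s.e.m.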

[22] = Toxicity in male Wistar rat assessed as ratio of kidney to body weight at 200 mg/kg, po after 28 days (reference value: 0.787 +/- 0.078); format: organism-based; settings: in vivo, 672 h, time 28 day
[23] = Toxicity in female Wistar rat assessed as globulin level at 200 mg/kg, po after 28 days (reference value: 2.44 +/- 0.18 g/dl); format: organism-based; settings: in vivo, 672 h, time 28 day
[24] = Toxicity in male Wistar rat assessed as ratio of thymus to body weight at 400 mg/kg, po after 28 days (reference value: 0.148 +/- 0.023); format: organism-based; settings: in vivo, 672 h, time 28 day
[25] = Toxicity in female Wistar rat assessed as change in survival at 100 to 400 mg/kg, po after 28 days; format: organism-based; settings: in vivo, 672 h, dose 100-400 mg/kg, time 28 day; how it was run: as §3
[26] = Tmax in Wistar rat at 10 mg/kg, po up to 24 hrs; format: ADME, organism-based; settings: in vivo; how it was run: as §2
[27] = Toxicity in male Wistar rat assessed as creatinine level at 400 mg/kg, po after 28 days (reference value: 0.61 +/- 0.04 mg/dl); format: organism-based; settings: in vivo, 672 h, time 28 day
[28] = Toxicity in female Wistar rat assessed as ratio of adrenals to body weight at 100 mg/kg, po after 28 days (reference value: 0.045 +/- 0.007); format: organism-based; settings: in vivo, 672 h, time 28 day
[29] = AUC(0 to infinity) in Wistar rat at 10 mg/kg, po up to 24 hrs; format: ADME, organism-based; parameters: route oral, dose 10 mg/kg, time <=24; settings: in vivo; how it was run: as §2
[30] = Toxicity in female Wistar rat assessed as urea level at 200 mg/kg, po after 28 days (reference value: 48.09 +/- 5.3 mg/dl); format: organism-based; settings: in vivo, 672 h, time 28 day
[31] = Toxicity in male Wistar rat assessed as albumin level at 400 mg/kg, po after 28 days (reference value: 3.56 +/- 0.08 g.dl); format: organism-based; settings: in vivo, 672 h, time 28 day
[32] = Toxicity in female Wistar rat assessed as ALT level at 200 mg/kg, po after 28 days (reference value: 21.28 +/- 2.31 U/L); format: organism-based; settings: in vivo, 672 h, time 28 day

Cc1c(Oc2cccc(/C=C3\SC(=O)NC3=O)c2)ncnc1OC1CCN(C(=O)OC(C)(C)C)CC1
NOAEL at 672 h [1]: > 400 mg/kg | Ratio [2]: 0.365 | Ratio [3]: 0.089 | Activity [4]: 43.2 mg/dL | Activity [5]: 3.61 g/dL | Activity [6]: 116.98 U/L | Activity [7]: 0.6 mg/dL | Activity [8]: 82.1 mg/dL | Activity [9]: 0.66 mg/dL | Activity [10]: 123.93 U/L | Activity [11]: 28.9 U/L | Ratio [12]: 0.244 | Ratio [13]: 3.285 | half-life [14]: 3.09 h | Ratio [15]: 1.289 | Tmax [16]: 3 h | Activity [17]: Non-Toxic | AUC(0-inf) [18]: 19700 ng·h/mL | Ratio [19]: 0.429 | Ratio [20]: 0.84 | Activity [21]: 69.1% | Ratio [22]: 0.847 | Activity [23]: 2.42 g/dL | Ratio [24]: 0.196 | Activity [25]: Non-Toxic | Tmax [26]: 1.5 h | Activity [27]: 0.57 mg/dL | Ratio [28]: 0.046 | AUC(0-inf) [29]: 1900 ng·h/mL | Activity [30]: 46.42 mg/dL | Activity [31]: 3.54 g/dL | Activity [32]: 22.2 U/L
